The record followed here is PubChem BioAssay AID624081 (The Scripps Research Institute Molecular Screening Center, 2012).

Where “and” joins values, the source holds several entries; their conditions need not be identical. Equal values may be shown once. Calls of active or inactive are those of the source.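 Rule for the calls: active = inhibitor concentration giving a fourfold drop in imipenem MIC is at most 10 µM; inactive = fourfold MIC drop needs more than 10 µM.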

What is called MIC is the lowest concentration found to suppress growth.

Assay [1] has as its system VIM-2 E. coli growth with imipenem, OD600, 18 h. The assay is described as follows: growth inhibition synergy, VIM-2 E. coli plus imipenem – MIC 4-fold reduction, powder samples, late-stage follow-up (AID 624081). In short, it runs like this:
(§1)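 Test system: VIM-2-transformed Escherichia coli, checkerboard broth microdilution with imipenem. Buffer or medium: cation-adjusted Mueller-Hinton broth. Reagent: imipenem in two-fold dilution series along plate columns. Timing: ≥18 h at 37 °C, aerobic.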

Assay in assay [2]: as above
The following applies: VIM-2 E. coli growth with imipenem, OD600, 18 h; measured here: max imipenem potentiation fold. A digest of the protocol: as §1

Take `O=C(CN1C(=O)/C(=C/c2c(Cl)ccc(Cl)c2Cl)SC1=S)NCc1ccccn1`: the MIC in assay [1] was 3.12 µM.

`CCOC(=O)c1c(NC(=O)CN2C(=O)/C(=C/c3c(Cl)cccc3Cl)SC2=S)sc2c1CCCC2`: in assay [1], the MIC was > 100 µM (inactive).

Consider `O=C(CN1C(=O)/C(=C/c2c(Cl)cccc2Cl)SC1=S)Nc1cccnc1`, for which the fold potentiation in assay [2] stood at 8. Also, the MIC in assay [1] is 3.12 µM.

With `CN1CCC(NC(=O)CN2C(=O)/C(=C/c3c(Cl)cccc3Cl)SC2=S)CC1`, the fold potentiation in assay [2] is 8. For the same molecule, the MIC in assay [1] was 12.5 µM (inactive).

Turning to `Cc1c(N2C(=O)/C(=C/c3c(Cl)cccc3Cl)SC2=S)c(=O)n(-c2ccccc2)n1C`, the fold potentiation in assay [2] stood at 8. For the same molecule, the MIC in assay [1] is 12.5 µM (inactive).

Turning to `O=C(CN1C(=O)/C(=C/c2c(Cl)cccc2Cl)SC1=S)NOCc1ccccc1`, the MIC in assay [1] is > 100 µM (inactive).

For the molecule `CCN(CC)OC(=O)CN1C(=O)/C(=C/c2c(Cl)cccc2Cl)SC1=S`, in assay [2], the fold potentiation worked out at 8. In addition, the MIC in assay [1] is 6.2 µM.

As to `O=C(CN1C(=O)/C(=C/c2c(Cl)cccc2Cl)SC1=S)Nc1cc([N+](=O)[O-])ccc1O`, in assay [2], the fold potentiation amounted to 8. Besides, the MIC in assay [1] is 3.12 µM.

In the case of `O=C(CN1C(=O)/C(=C/c2c(Cl)cccc2Cl)SC1=S)NCc1ccccc1Br`, in assay [1], the MIC was > 100 µM (inactive).

`Cc1cc(NC(=O)CN2C(=O)/C(=C/c3c(Cl)cccc3Cl)SC2=S)no1`: the MIC in assay [1] was > 100 µM (inactive).

Regarding `CN1CCN(NC(=O)CN2C(=O)/C(=C/c3c(F)cccc3C(F)(F)F)SC2=S)CC1`, the fold potentiation in assay [2] worked out at 8. Moreover, the MIC in assay [1] was 25 µM (inactive).

Turning to `C=CCONC(=O)CN1C(=O)/C(=C/c2c(Cl)cccc2Cl)SC1=S`, the MIC in assay [1] was > 100 µM (inactive).

Take `COC(=O)CNC(=O)CN1C(=O)/C(=C/c2c(Cl)cccc2Cl)SC1=S`: the MIC in assay [1] was > 100 µM (inactive).

Consider `CN(C)CCNC(=O)CN1C(=O)/C(=C/c2ccccc2Cl)SC1=S`, for which, in assay [1], the MIC is > 100 µM (inactive).

`O=C1/C(=C/c2c(Cl)cccc2Cl)SC(=S)N1Cc1ccncc1`: the fold potentiation in assay [2] came out at 8. In assay [1], the MIC was 12.5 µM (inactive).

In the case of `CN1CCN(C(=O)CN2C(=O)/C(=C/c3c(Cl)cccc3Cl)SC2=S)CC1`, the fold potentiation in assay [2] worked out at 8. In addition, the MIC in assay [1] is 12.5 µM (inactive).

Consider `CN(NC(=O)CN1C(=O)/C(=C/c2c(Cl)cccc2Cl)SC1=S)c1ncc(C(F)(F)F)cc1Cl`, for which the MIC in assay [1] was > 100 µM (inactive).

Turning to `CN1CCN(NC(=O)CN2C(=O)/C(=C/c3ccccc3F)SC2=S)CC1`, the MIC in assay [1] was > 100 µM (inactive).

Consider `CC(C)(C)OC(=O)N1CCN(NC(=O)CN2C(=O)/C(=C/c3c(Cl)ccc(Cl)c3Cl)SC2=S)CC1`, for which the minimum inhibitory concentration (MIC) in assay [1] is 1.56 µM.

For the molecule `O=C(CN1C(=O)/C(=C/c2ccccc2Cl)SC1=S)NCCc1cnc[nH]1`, the MIC in assay [1] is > 100 µM (inactive).

As for `COc1ccc(CNC(=O)CN2C(=O)/C(=C/c3c(Cl)cccc3Cl)SC2=S)cc1`, in assay [1], the MIC was > 100 µM (inactive).

As for `NC(=O)CN1C(=O)/C(=C/c2c(Cl)cccc2Cl)SC1=S`, the MIC in assay [1] is 25 µM (inactive).

With `O=C(CN1C(=O)/C(=C/c2c(Cl)cccc2Cl)SC1=S)NN1CCCCC1`, the fold potentiation in assay [2] turned out to be 8. Also, in assay [1], the MIC is 6.2 µM.

For `O=C(CN1C(=O)/C(=C/c2ccccc2Cl)SC1=S)Nc1ccc(O)cc1`, the MIC in assay [1] was > 100 µM (inactive).

Regarding `O=C(CN1C(=O)/C(=C/c2c(Cl)cccc2Cl)SC1=S)NN1CCNCC1`, the fold potentiation in assay [2] turned out to be 8. Moreover, the MIC in assay [1] was 3.12 µM.

For `O=C(CN1C(=O)/C(=C/c2c(Cl)cccc2Cl)SC1=S)Nc1ccccc1F`, the MIC in assay [1] was > 100 µM (inactive).

For the molecule `O=C(CN1C(=O)/C(=C/c2c(Cl)ccc(Cl)c2Cl)SC1=S)NN1CCNCC1`, in assay [1], the MIC is 12.5 µM (inactive).

For the molecule `O=C(CN1C(=O)/C(=C/c2c(Cl)cccc2Cl)SC1=S)Nc1ccc(Cl)cn1`, in assay [1], the MIC is > 100 µM (inactive).

`CN(C)CCNC(=O)CN1C(=O)/C(=C\c2ccccc2Cl)SC1=S`: the MIC in assay [1] was > 100 µM (inactive).

For the molecule `CC(C)(C)NC(=O)CN1C(=O)/C(=C/c2c(Cl)cccc2Cl)SC1=S`, the MIC in assay [1] is > 100 µM (inactive).

`O=C(CN1C(=O)/C(=C/c2c(Cl)cccc2Cl)SC1=S)NC[C@@H]1CCCO1`: the MIC in assay [1] is > 100 µM (inactive).

`CN1CCN(NC(=O)CN2C(=O)/C(=C/c3c(C(F)(F)F)ccc(Cl)c3Cl)SC2=S)CC1`: the fold potentiation in assay [2] amounted to 8. In assay [1], the MIC is 1.56 µM.

Consider `COC(=O)CN1C(=O)/C(=C/c2c(Cl)cccc2Cl)SC1=S`, for which the fold potentiation in assay [2] came out at 8. In addition, in assay [1], the MIC was 12.5 µM (inactive).

In the case of `CN1CCN(NC(=O)CN2C(=O)/C(=C/c3c(Cl)cccc3Cl)SC2=S)CC1`, the fold potentiation in assay [2] is 8. Also, the MIC in assay [1] was 6.25 µM and 12.5 µM (inactive).

For `O=C(CN1C(=O)/C(=C/c2c(Cl)cccc2Cl)SC1=S)Nc1ccc(Br)cn1`, the MIC in assay [1] is > 100 µM (inactive).

On to `O=C(CN1C(=O)/C(=C/c2c(Cl)cccc2Cl)SC1=S)NC1CCCCC1`, for which the MIC in assay [1] is > 100 µM (inactive).

Consider `O=C(CN1C(=O)/C(=C/c2c(Cl)cccc2Cl)SC1=S)Nc1ccccc1`, for which the MIC in assay [1] is > 100 µM (inactive).

Take `CC(C)(C)OC(=O)N1CCN(NC(=O)CN2C(=O)/C(=C/c3c(Cl)cccc3Cl)SC2=S)CC1`: in assay [2], the fold potentiation is 8. For the same molecule, the minimum inhibitory concentration (MIC) in assay [1] is 6.2 µM.

Regarding `CC(C)N1CCN(NC(=O)CN2C(=O)/C(=C/c3c(Cl)cccc3Cl)SC2=S)CC1`, in assay [2], the fold potentiation came out at 16. In assay [1], the MIC was 12.5 µM (inactive).

Regarding `CN1CCN(C(=O)CN2C(=O)/C(=C/c3c(Cl)ccc(Cl)c3Cl)SC2=S)CC1`, in assay [1], the MIC was 6.25 µM.

As for `O=C(CN1C(=O)/C(=C/c2c(Cl)cccc2Cl)SC1=S)Nc1ccncc1`, the fold potentiation in assay [2] amounted to 8. In addition, the MIC in assay [1] was 12.5 µM (inactive).

Regarding `C=CCNC(=O)CN1C(=O)/C(=C/c2c(Cl)cccc2Cl)SC1=S`, the MIC in assay [1] is > 100 µM (inactive).

For `O=C(CN1C(=O)/C(=C/c2c(Cl)cccc2Cl)SC1=S)NC[C@H]1CCCO1`, the MIC in assay [1] was > 100 µM (inactive).

Take `CN1CCN(NC(=O)CN2C(=O)/C(=C/c3c(Cl)ccc(Cl)c3Cl)SC2=S)CC1`: the fold potentiation in assay [2] was determined as 8. In assay [1], the MIC was 3.12 µM.

Consider `O=C(O)CN1C(=O)/C(=C/c2c(Cl)cccc2Cl)SC1=S`, for which the fold potentiation in assay [2] came to 8. For the same molecule, the MIC in assay [1] was 3.12 µM.

`O=C(CN1C(=O)/C(=C/c2c(Cl)cccc2Cl)SC1=S)Nc1ccc(I)cn1`: the MIC in assay [1] is > 100 µM (inactive).

Regarding `O=C(CN1C(=O)/C(=C/c2c(Cl)cccc2Cl)SC1=S)NCc1ccncc1`, the MIC in assay [1] was 12.5 µM (inactive).

Take `O=C(O)CN1C(=O)/C(=C/c2c(F)cccc2C(F)(F)F)SC1=S`: the fold potentiation in assay [2] was 8. In addition, the MIC in assay [1] was 25 µM (inactive).

On to `CN1CCN(NC(=O)CN2C(=O)/C(=C/c3c(F)cccc3Cl)SC2=S)CC1`, for which, in assay [1], the MIC was 12.5 µM (inactive).

`CN1CCN(NC(=O)CN2C(=O)/C(=C/c3ccccc3Cl)SC2=S)CC1`: the MIC in assay [1] is 50 µM (inactive).

Consider `O=C(CN1C(=O)/C(=C/c2c(Cl)cccc2Cl)SC1=S)Nc1ccccn1`, for which the MIC in assay [1] was > 100 µM (inactive).

As for `O=C(CN1C(=O)/C(=C/c2c(Cl)cccc2Cl)SC1=S)NCc1ccccn1`, in assay [2], the fold potentiation worked out at 8. Further, the MIC in assay [1] is 6.2 µM.

Turning to `O=C1NC(=S)S/C1=C\c1c(Cl)cccc1Cl`, in assay [1], the MIC was > 100 µM (inactive).

In the case of `CN1CCN(NC(=O)CN2C(=O)/C(=C/c3c(Cl)ccc(C(F)(F)F)c3Cl)SC2=S)CC1`, in assay [2], the fold potentiation is 8. Besides, the minimal inhibitory concentration (MIC) in assay [1] was 0.781 µM.

Take `CN(NC(=O)CN1C(=O)/C(=C/c2c(Cl)cccc2Cl)SC1=S)c1ccc(Cl)nn1`: the MIC in assay [1] was > 100 µM (inactive).

In the case of `O=C(CN1C(=O)/C(=C/c2c(Cl)cccc2Cl)SC1=S)Nn1cnnc1`, the MIC in assay [1] is > 100 µM (inactive).

With `O=C(CN1C(=O)/C(=C/c2c(Cl)cccc2Cl)SC1=S)NCCc1c[nH]c2ccccc12`, the MIC in assay [1] was > 100 µM (inactive).

Turning to `Cc1cc(C)n(NC(=O)CN2C(=O)/C(=C/c3c(Cl)cccc3Cl)SC2=S)c(=O)c1`, the fold potentiation in assay [2] is 8. In addition, the MIC in assay [1] was 3.12 µM.
